Key:
Format in all cases: functional
Nakaseomyces glabratus [1] = test: Antifungal activity against Candida glabrata isolate Cg21S
In short: (§1)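 Fluconazole susceptibility by modified CLSI (NCCLS) broth microdilution. Medium was buffered RPMI with 2% glucose added. Inoculum was 250 cells per well, incubated at 37°C for 48 h. MIC was read as the concentration giving 80% growth reduction (MIC80). Clinical oropharyngeal isolates were cultured on YPD or on minimal medium (yeast nitrogen base plus 2% glucose).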

Nakaseomyces glabratus [2] = test: Antifungal activity against Candida glabrata isolate Cg22R with CgPDR1 L280F mutant; in short: as §1
Nakaseomyces glabratus [3] = test: Antifungal activity against Candida glabrata isolate Cg7S; in short: as §1
Nakaseomyces glabratus [4] = test: Antifungal activity against Candida glabrata isolate Cg8R with CgPDR1 W297S; in short: as §1
Nakaseomyces glabratus [5] = test: Antifungal activity against Candida glabrata isolate Cg17S; in short: as §1
Nakaseomyces glabratus [6] = test: Antifungal activity against Candida glabrata isolate Cg18R with CgPDR1 L344S mutant; in short: as §1
Nakaseomyces glabratus [7] = test: Antifungal activity against Candida glabrata isolate Cg11S; in short: as §1
Nakaseomyces glabratus [8] = test: Antifungal activity against Candida glabrata isolate Cg12R with CgPDR1 G348A mutant; in short: as §1
Nakaseomyces glabratus [9] = test: Antifungal activity against Candida glabrata isolate Cg3S; in short: as §1
Nakaseomyces glabratus [10] = test: Antifungal activity against Candida glabrata isolate Cg4R with CgPDR1 S391L mutant; in short: as §1
Nakaseomyces glabratus [11] = test: Antifungal activity against Candida glabrata isolate Cg1S; in short: as §1
Nakaseomyces glabratus [12] = test: Antifungal activity against Candida glabrata isolate Cg2R with CgPDR1 F575L mutant; in short: as §1
Nakaseomyces glabratus [13] = test: Antifungal activity against Candida glabrata isolate Cg13S; in short: as §1
Nakaseomyces glabratus [14] = test: Antifungal activity against Candida glabrata isolate Cg14R with CgPDR1 N764I mutant; in short: as §1
Nakaseomyces glabratus [15] = test: Antifungal activity against Candida glabrata isolate Cg15S; in short: as §1
Nakaseomyces glabratus [16] = test: Antifungal activity against Candida glabrata isolate Cg16R with CgPDR1 R772I mutant; in short: as §1
Nakaseomyces glabratus [17] = test: Antifungal activity against Candida glabrata isolate Cg5S; in short: as §1
Nakaseomyces glabratus [18] = test: Antifungal activity against Candida glabrata isolate Cg6R with CgPDR1 G943S mutant; in short: as §1

Measured: MIC80

OC(Cn1cncn1)(Cn1cncn1)c1ccc(F)cc1F [FLUCONAZOLE]
512 µg/mL: Nakaseomyces glabratus [4]
16 µg/mL: Nakaseomyces glabratus [11] | Nakaseomyces glabratus [15]
64 µg/mL: Nakaseomyces glabratus [13]
128 µg/mL: Nakaseomyces glabratus [12] | Nakaseomyces glabratus [16]
32 µg/mL: Nakaseomyces glabratus [1] | Nakaseomyces glabratus [3] | Nakaseomyces glabratus [5] | Nakaseomyces glabratus [7] | Nakaseomyces glabratus [9] | Nakaseomyces glabratus [17]
256 µg/mL: all other assays above
